pIC50: −log10 of the molar value.
How the values were obtained:
[1] = tested on: tyrosine kinases in HK-2 cells; experiment: Inhibition of tyrosine kinase phosphorylation after uptake in HK-2 cells; format: cell-based, human; conditions: 10 μM, 24 hours incubation of HK-2 cells, lysis, ATP stimulation, Western blot
Outline: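 HK-2 cells were seeded at 1.5 × 10^4 per well, serum-starved overnight, then given 10 μM test compound or 0.1% (v/v) DMSO control for 24 h. Cells were PBS-washed and lysed with protease and phosphatase inhibitors, and protein was measured by BCA. Lysate was mixed with an equal volume of 10 μM ATP in Abl buffer (pH 7.5) and held 60 min at 37°C. 10 μg protein went to SDS-PAGE, anti-phosphotyrosine (PY20) blot and densitometry.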

[2] = tested on: α-SMA, collagen IV, and vimentin; experiment: Immunostaining of fibrotic markers in kidney sections, UUO model; format: in vivo; conditions: UUO mice 3 days; daily 50 mg/kg sunitinib malate ip
Outline: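 Male C57Bl/6J mice, 3-day UUO; n=7 per treatment group, n=6 per control. Dosing: single iv test compound (40 mg/kg conjugate) or equimolar iv sunitinib malate (3.4 μmol/kg), or ip sunitinib malate 50 mg/kg with 2nd/3rd doses at 24 and 48 h. Sections 3 μm, peroxide/azide block pH 5.8; 15-min boil citrate pH 6.0 (collagen IV, vimentin) or Tris/EDTA pH 9.0 (α-SMA); primaries 1 h RT (1:400, 1:400, 1:200).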

HK-2 cells = experiment: In vitro cytotoxicity, sulforhodamine B assay; format: cell-based; conditions: Homo sapiens, HK-2, 24 h, read-out: IC50 cell viability
PDGFR-β = PDGFR-β (Mus musculus, UniProt P05622); experiment: Western blot of p-PDGFR-β in renal cortex, UUO model; format: in vivo; conditions: UUO mice 3 days; three daily ip injections 50 mg/kg sunitinib malate
Outline: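 Male C57Bl/6J mice sacrificed after 3 days UUO; ip sunitinib malate 50 mg/kg, with 2nd/3rd doses at 24 and 48 h. Cortex homogenized in RIPA with protease/phosphatase inhibitors and EDTA. Blots blocked 1 h at room temperature in 5% milk/TBS-T. Probed overnight at 4°C with rabbit anti-p-PDGFR-β (Tyr740, 1:200) or β-actin (1:1000) in TBS-T/5% BSA.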

[3] = Renal accumulation pharmacokinetics after a single intravenous injection; format: in vivo, mice
Outline: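 After one intravenous dose of sunitinib malate, 1.7 μmol/kg (0.9 mg/kg), to male C57Bl/6J mice, kidneys were collected at set times and frozen at −80°C. Kidneys were homogenised in 4% BSA to 0.1 g tissue/mL. Sunitinib was measured by LC-MS/MS against homogenate standards of 10–500 ng/mL, and renal levels are expressed as % of injected dose.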

[4] = Plasma pharmacokinetics after a single intravenous injection; format: in vivo, mice
Outline: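 Male C57Bl/6J mice (n = 15) received one intravenous dose of sunitinib malate, 1.7 μmol/kg (0.9 mg/kg), equimolar to a 20 mg/kg lysozyme conjugate. Blood was taken by cheek puncture at 1 min and at sacrifice time points, then centrifuged. Plasma sunitinib was measured by LC-MS/MS against standards of 10 ng/mL–1 μg/mL. Values are % of dose, assuming plasma volume 0.05 mL/g. Parameters come from two-compartment curve fitting.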

[5] = tested on: collagen 1A2, PAI-1, fibronectin, and MCP-1; experiment: Renal mRNA expression of profibrotic genes; format: in vivo; conditions: UUO mice 3 days; three daily ip injections 50 mg/kg sunitinib malate
Outline: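 Male C57Bl/6J mice, 3-day UUO; groups n=6–7; single iv test compound or sunitinib malate, or ip sunitinib malate 50 mg/kg with later doses at 24 and 48 h. TaqMan qRT-PCR on whole kidney and cortex. mRNA normalized to TBP and expressed relative to non-obstructed control mice (set at 1). Mean ± SEM; one-way ANOVA, P < 0.05.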

ABCG2 = conditions: cited from earlier work
P-glycoprotein (P-gp) = conditions: cited from earlier work
[6] = tested on: UUO-induced tubulointerstitial fibrosis; experiment: Overall antifibrotic effect in UUO-induced tubulointerstitial fibrosis; format: in vivo; conditions: UUO mice, daily 50 mg/kg sunitinib malate
Outline: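 Male C57Bl/6J mice weighing 13–25 g had unilateral ureteral obstruction and were killed after 3 days. Sunitinib malate was given as three daily intraperitoneal injections of 50 mg/kg (94 μmol/kg), n = 7. Controls were normal mice and untreated UUO mice, n = 6 each. Kidneys were scored for collagen IV, vimentin and α-SMA immunostaining and p-PDGFR-β (Tyr740) Western blot. Data are mean ± SEM.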

[7] = mice, single iv, equimolar 1.7 μmol/kg, kidneys
[8] = mice, single iv, equimolar 1.7 μmol/kg, kidneys, listed as sunitinib

Chain of PDGFR-β (P05622 32-1098): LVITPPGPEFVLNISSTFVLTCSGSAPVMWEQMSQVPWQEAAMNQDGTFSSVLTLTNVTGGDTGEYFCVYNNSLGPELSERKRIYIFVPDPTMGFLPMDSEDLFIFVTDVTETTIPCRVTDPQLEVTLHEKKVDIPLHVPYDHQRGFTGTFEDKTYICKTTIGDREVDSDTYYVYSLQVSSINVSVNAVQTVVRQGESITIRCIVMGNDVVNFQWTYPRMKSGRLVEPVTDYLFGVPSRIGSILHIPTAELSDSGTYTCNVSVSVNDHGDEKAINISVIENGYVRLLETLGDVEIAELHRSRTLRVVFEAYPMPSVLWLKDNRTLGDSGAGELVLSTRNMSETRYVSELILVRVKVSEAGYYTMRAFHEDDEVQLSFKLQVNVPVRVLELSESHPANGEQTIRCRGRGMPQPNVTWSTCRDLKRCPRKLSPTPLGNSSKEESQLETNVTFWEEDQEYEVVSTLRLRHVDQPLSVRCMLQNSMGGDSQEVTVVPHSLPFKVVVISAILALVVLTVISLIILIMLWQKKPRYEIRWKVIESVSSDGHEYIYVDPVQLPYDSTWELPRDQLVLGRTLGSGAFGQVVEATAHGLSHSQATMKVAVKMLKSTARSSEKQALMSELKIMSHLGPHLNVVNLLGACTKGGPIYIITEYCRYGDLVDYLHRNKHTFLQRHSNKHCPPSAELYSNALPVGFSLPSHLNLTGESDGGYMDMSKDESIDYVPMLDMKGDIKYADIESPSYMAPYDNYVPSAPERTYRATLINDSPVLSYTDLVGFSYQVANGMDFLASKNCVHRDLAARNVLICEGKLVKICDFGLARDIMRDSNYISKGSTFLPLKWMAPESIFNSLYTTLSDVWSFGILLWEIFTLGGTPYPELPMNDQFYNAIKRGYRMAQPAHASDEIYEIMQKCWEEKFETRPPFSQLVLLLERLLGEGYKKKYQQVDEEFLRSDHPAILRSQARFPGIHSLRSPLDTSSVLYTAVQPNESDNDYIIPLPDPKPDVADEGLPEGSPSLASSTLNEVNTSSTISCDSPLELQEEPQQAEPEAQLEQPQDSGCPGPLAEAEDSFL

In the case of `CCN(CC)CCNC(=O)c1c(C)[nH]c(/C=C2\C(=O)Nc3ccc(F)cc32)c1C` [Sunitinib, sunitinib], the “inhibitory effect on phosphorylation of tyrosine kinases” value [1] was “strongly inhibited multiple kinases”, the “renal deposition of α-SMA, collagen IV, and vimentin” value [2] was “decreased the deposition of vimentin in the kidneys, although these differences were not significant” and the pIC50 (HK-2 cells) was 4.92. For the same compound, the “p-PDGFR-β levels in the renal cortex” value (PDGFR-β) was “decreased p-PDGFR-β levels in the renal cortex”, the half-life ([3]; C57BI/6 J, mouse, kidneys, iv, 0.9 mg/kg) was 66 min and the “time to almost complete elimination from the kidneys” value ([3]; mice, after administration) was no more than 12 h. The “time to maximum renal levels” value ([3]; mice, single iv, equimolar 1.7 μmol/kg) was no more than 30 min, the “AUC0–∞” value [3, 7] was 9.4% dose*hours and the “Cmax (% of the dose)” value [3, 7] was 4.9%. The “AUC0–∞” value [3, 8] was 9.4 % dose*hours, the “Cmax (% of the dose)” value [3, 8] was 4.9% and the half-life ([4]; C57Bl/6J, mouse, plasma, iv, 0.9 mg/kg) was 25 min. For the same compound, the “Peripheral distribution volume (V2)” value ([4]; mice, single iv, equimolar 1.7 μmol/kg, plasma) was 87 mL, the “initial distribution volume (V1) relative to 17864-ULS-lysozyme” value ([4]; mice, single iv, equimolar dose) was “over 15 fold” and the “renal mRNA expression of collagen 1A2, PAI-1, fibronectin, MCP-1” value [5] was “significantly lower renal mRNA levels of collagen 1A2 and fibronectin”. For the same compound, the “substrate of efflux transporter ABCG2” value (ABCG2) was “substrate”, the “substrate of efflux transporter P-gp” value (P-glycoprotein (P-gp)) was “substrate” and the antifibrotic effect ([6]; listed as sunitinib) was “reduction of some of the studied markers”. For the same compound, the antifibrotic effect ([6]; listed as sunitinib malate) was “antifibrotic responses”.

Reference: article PMC3273977 (International Journal of Nanomedicine, 2012)
